# Compound activity from PubChem BioAssay.
# Most compounds without a hit are left out; they make up all but 3.9% or so of the library.
# CHOP UPR activ = activators of apoptotic arm of unfolded protein response (CHOP) | 0.34% of 330,000 active | CHO-CHOP luciferase reporter, UPR activation, luminescence; percent of tunicamycin response over DMSO baseline | activation, % at 10 µM;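 active = at 10 µM dose, activation of 40% or more, normalized to positive control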;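 note: 100% = tunicamycin at 10 µg/mL and 0% = DMSO alone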
#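 assay system = CHO CHOP reporter cells | amount = 500 CHO-CHOP cells per well | buffer or medium = F12 with 10% FBS | incubation = 16-18 h cell attachment, then 6 h compound exposure, 37 °C | detection = luminescence read with Steady-Glo | read-out = percent activation relative to tunicamycin control | controls = tunicamycin high control, DMSO low control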
# XBP1 UPR activ = adaptive UPR (XBP1) activation. activation, % at 20 µM. 0.33% of 330,000 active. CHO-XBP1 luciferase reporter, IRE1-XBP1 UPR activation, luminescence; percent of tunicamycin response, DMSO as zero;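 active = versus positive control, 20 µM dose yields 30% or more activation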;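 note: 100% = tunicamycin at 10 µg/mL and 0% = DMSO only wells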
#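 Material: CHO-XBP1 cells stably carrying IRE1-XBP1-driven luciferase reporter / Amount: 1000 cells per well / Compound: 20 µM, 1% DMSO / Times: 6 h treatment, 37 °C / Detection: luciferase luminescence / Measure: % activation of reporter signal versus tunicamycin and DMSO controls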
# TIM10 inh = TIM10 yeast growth inhibition; 1.4% of 330,000 active; inhibition, % at 10 µM; AID 463195; S. cerevisiae TIM10 strain growth, BacTiter-Glo luminescence, 24 h;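 active = inhibition of 40% or more at the single tested concentration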;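 note: wild-type TIM10 isogenic control strain grown at permissive 25 °C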
# tim23-1 inh = inhibits growth of tim23-1 mutant yeast. S. cerevisiae tim23-1 growth, BacTiter-Glo luminescence, 24 h. inhibition, % at 20 µM. 1.3% of 330,000 active;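 active = growth inhibition of the mutant yeast at or above 50%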;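 note: temperature-sensitive mutant grown at 25 °C; plate controls were DMSO-treated mutant yeast for no effect and medium wells lacking yeast for full effect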
# tim10-1 inh = tim10-1 yeast growth inhibition; S. cerevisiae tim10-1 ts strain growth, BacTiter-Glo, 24 h; inhibition, % at 20 µM; 2.2% of 330,000 active;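 active = inhibition of at least 40%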;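 note: mutant grown at 25 °C; 0% = DMSO wells with yeast and 100% = wells holding no yeast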
# tim10-1 confirm = tim10-1 yeast growth inhibition, confirmed | shares compounds with tim10-1 inh | 56% of 7,400 active | S. cerevisiae tim10-1 ts strain growth, BacTiter-Glo, 24 h | inhibition, % at 20 µM;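 active = inhibition of yeast growth at or above a set limit in either of two repeat tests at 20 µM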;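 note: tim10-1 mutant grown at permissive 25 °C to find synthetic lethal compounds; 0% = DMSO yeast wells and 100% = medium wells without yeast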
# The depositor's hits bear a star; / = no result shown.
SMILES,CHOP UPR activ,XBP1 UPR activ,TIM10 inh,tim23-1 inh,tim10-1 inh,tim10-1 confirm
O=C(OCc1ccc([N+](=O)[O-])cc1)C1CC(=O)N(CCc2ccccc2)C1 (configuration not stated),-0.8,1.0,18.2,27.3,43.3*,17.4
CC(=O)N1CCN(c2ccc(NC(=O)c3ccc(N4CCCC4)c([N+](=O)[O-])c3)cc2Cl)CC1,0.7,-1.2,11.5,10.0,7.3,/
CC(C)CC(=O)NC(=S)Nc1ccccc1C(F)(F)F,1.3,-0.4,25.3,47.0,41.5*,27.7
CCOC(=O)/C(C#N)=C/c1ccc(OCC(=O)Nc2cc(C)ccc2C)c(OC)c1,1.1,-2.2,-8.6,-3.2,20.4,/
Cc1cccn2c(=O)c3cc(C(=O)NC4CCCCC4)c(=N)n(Cc4ccc(F)cc4)c3nc12,9.5,0.1,5.0,21.4,42.0*,-8.9
O=C(O)/C=C1\NC(=O)c2ccccc21,-1.7,-4.4,5.5,16.1,17.2,/
CS/C(N)=N/N=C/c1cc(C)ccc1O,6.1,0.8,25.1,38.8,-21.5,/
S=c1[nH]nc(C2CCCCC2)n1/N=C/c1ccccn1,0.1,1.8,13.7,28.6,29.4,/
CC(C)N1C(=O)S/C(=C/c2ccc3c(c2)n(C)c(=O)n3C)C1=O,3.6,11.0,27.9,28.8,24.1,/
Cc1ccc(Oc2ccc(NS(=O)(=O)c3cccc(C(=O)O)c3)cc2)cc1,-2.1,-3.6,4.9,7.2,4.7,/
COc1ccc(-c2cc(C(F)(F)F)nc(S(=O)(=O)CCC(=O)N3CCOCC3)n2)cc1,0.9,-2.2,32.1,16.8,47.8*,29.6
O=C(c1ccc(Oc2ccccc2)cc1)c1nc2c(n1O)CCCC2,0.7,2.1,30.3,14.9,41.0*,16.2
CNC(=S)N1N=C(c2cccs2)CC1c1ccc(F)cc1 (configuration not stated),1.0,-1.5,13.2,34.8,42.5*,17.6
O=C(c1sc2ccccc2c1Cl)N1CCN(c2ccccc2F)CC1,0.0,-0.9,3.2,29.7,42.4*,27.8
Cc1ccc(-c2ccc(=O)n(CC(=O)N3CCN(c4cc(Cl)ccc4C)CC3)n2)cc1,-1.0,-0.7,13.2,37.4,43.3*,27.9
Fc1ccccc1CNCCC(Cc1ccccc1)c1ccc2c(c1)OCO2 (configuration not stated),1.3,-0.2,9.5,13.4,46.9*,27.8
CN1CCN(CCCNC(=O)c2ccc(/C=C3\Oc4ccccc4N(Cc4ccccc4F)C3=O)cc2)CC1,3.6,2.7,12.4,32.2,42.1*,9.7
COc1ccc(N(CC(=O)Nc2ccc(C)c(C)c2)S(=O)(=O)c2c(C)noc2C)cc1,1.4,-10.4,13.5,44.4,45.1*,8.1
CN(C)/C=C/C(=O)c1ccc2noc(-c3ccc(F)cc3)c2c1,-1.3,0.3,8.9,31.0,41.9*,12.9
Cn1cc(C(=O)N2CCCC(Nc3ccc(F)cc3)C2)c2ccccc21 (configuration not stated),-0.8,-4.2,10.8,24.0,21.9,/
COc1cc(/C=C2\SC(=S)N(Nc3ccccc3)C2=O)ccc1O,5.6,6.9,30.6,28.8,51.1*,20.1
CCC1(C)NC(=O)N(CC(=O)Nc2cc(C)on2)C1=O (configuration not stated),2.7,-1.7,-4.8,2.1,23.7,/
CC[C@]1(c2ccccc2C)ON(c2ccccc2C(F)(F)F)C1=O,0.1,-3.0,-4.7,11.9,-50.8,/
O=C(c1ccc(-c2ccc(Cl)cc2)o1)N1CCN(c2ccc([N+](=O)[O-])cc2Cl)CC1,8.9,1.5,19.0,24.0,29.5,/
Cc1ccc(S(=O)(=O)N/N=C\c2cc([N+](=O)[O-])ccc2Cl)cc1,0.0,-1.9,21.9,37.3,46.1*,32.2*
SMILES,CHOP UPR activ,XBP1 UPR activ,TIM10 inh,tim23-1 inh,tim10-1 inh,tim10-1 confirm
Cc1nn(-c2ccccc2)c(Cl)c1C1C(C#N)=C(N)Oc2c1c(C)nn2-c1ccccc1 (configuration not stated),-2.4,-1.3,-2.0,34.4,47.0*,19.4
CCN(c1ccc(OC)cc1)S(=O)(=O)c1nnc(NC(=O)c2ccccc2Cl)s1,3.3,0.3,14.4,17.2,12.3,/
O=C(OCc1nc2ccccc2s1)C1CCN(S(=O)(=O)c2cccs2)CC1,5.6,1.4,33.8,39.1,48.1*,24.7
COc1ccc(Br)cc1/C=N/n1c(C)nc2ccccc2c1=O,2.0,18.5,8.6,26.9,34.4,/
C=C(C)C1CC=C(C)/C(=N/NC(=S)Nc2ccccc2)C1 (configuration not stated),0.8,-0.4,18.5,26.8,40.8*,25.9
COc1ccccc1-c1ccc(/C=C2/C=C(C)OC2=O)o1,6.5,3.4,27.4,23.4,31.0,/
CC(=O)Nc1cccc(-c2nnc(SCC(=O)n3c4c(c5ccccc53)CCCC4)n2C)c1,-0.5,2.3,9.1,15.6,21.9,/
CCOc1ccc(N2C(=O)/C(=C\c3ccccc3OC)S(=O)(=O)C2c2cccc([N+](=O)[O-])c2)cc1 (configuration not stated),4.1,1.5,16.1,33.9,45.0*,41.4*
CCCC(C(=O)NC1CCCC1)N(CC1CCCO1)C(=O)CNS(=O)(=O)c1ccccc1 (configuration not stated),0.5,-5.4,0.2,14.9,6.9,/
Cc1nc(-c2ccccc2)sc1-c1n[nH]c(=S)n1C,-1.4,2.8,26.2,38.3,47.8*,12.5
Fc1ccccc1/C=C1\CCCC2=C1NC(=S)NC2c1ccccc1F (configuration not stated),-1.2,-2.3,36.7,39.3,41.2*,15.3
CCCOc1ccc(-c2c(C(=O)N/N=C/c3cccs3)nnn2-c2nonc2N)cc1,2.4,-0.9,3.6,-4.1,-0.8,/
Cc1cc(O)c2c(-c3ccccc3)cc(=O)oc2c1,0.7,1.1,31.2,46.6,32.1,/
O=c1c2ccccc2sn1-c1ccc(S(=O)(=O)N2CCCCC2)cc1,6.2,-2.5,22.3,1.0,19.5,/
CC(=O)c1sc(NC(=O)Cc2c(F)cccc2Cl)nc1C,1.2,-3.9,27.2,34.6,25.5,/
CC(C)CCNC(=O)NC(=O)CSc1nnc(COc2ccccc2Cl)o1,-2.1,-0.7,25.4,-14.7,48.9*,12.6
NNC(=O)c1ccc(Cn2cc(Cl)cn2)o1,-1.2,-1.8,2.8,3.2,14.2,/
O=C(c1cc2ccccc2cc1O)N1CCN(c2cccc(Cl)c2)CC1,0.9,-0.7,37.4,47.5,47.0*,30.1*
O=C(CS(=O)(=O)Nc1ccc(F)cc1Cl)Nc1ccc(F)cc1Cl,-0.6,-5.0,3.2,27.1,26.4,/
CC1(C)CC(=O)C2=C(C1)N=C1c3ccccc3C(=O)C1C2c1ccc(Cl)cc1 (configuration not stated),19.9,4.9,34.8,31.7,44.2*,31.2*
